Compound activity from PubChem.
A selection: hits, their analogues and other compounds. The true share with any hit is near 2.3%.
TRPC6 activator – activates the mouse TRPC6 cation channel; B-score at 10 µM; hit rate 0.13% among 310,000; Q61143; AID 2550; HEK293-TRPC6 membrane potential dye fluorescence; stronger effect = higher value;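 active means B-score of the integrated fluorescence ratio above library mean plus 3 SD, and starting fluorescence ratio within library mean plus 5 SD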;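 further: higher score means more depolarization so channel activation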
Target sequence (Q61143 whole entry, looked up): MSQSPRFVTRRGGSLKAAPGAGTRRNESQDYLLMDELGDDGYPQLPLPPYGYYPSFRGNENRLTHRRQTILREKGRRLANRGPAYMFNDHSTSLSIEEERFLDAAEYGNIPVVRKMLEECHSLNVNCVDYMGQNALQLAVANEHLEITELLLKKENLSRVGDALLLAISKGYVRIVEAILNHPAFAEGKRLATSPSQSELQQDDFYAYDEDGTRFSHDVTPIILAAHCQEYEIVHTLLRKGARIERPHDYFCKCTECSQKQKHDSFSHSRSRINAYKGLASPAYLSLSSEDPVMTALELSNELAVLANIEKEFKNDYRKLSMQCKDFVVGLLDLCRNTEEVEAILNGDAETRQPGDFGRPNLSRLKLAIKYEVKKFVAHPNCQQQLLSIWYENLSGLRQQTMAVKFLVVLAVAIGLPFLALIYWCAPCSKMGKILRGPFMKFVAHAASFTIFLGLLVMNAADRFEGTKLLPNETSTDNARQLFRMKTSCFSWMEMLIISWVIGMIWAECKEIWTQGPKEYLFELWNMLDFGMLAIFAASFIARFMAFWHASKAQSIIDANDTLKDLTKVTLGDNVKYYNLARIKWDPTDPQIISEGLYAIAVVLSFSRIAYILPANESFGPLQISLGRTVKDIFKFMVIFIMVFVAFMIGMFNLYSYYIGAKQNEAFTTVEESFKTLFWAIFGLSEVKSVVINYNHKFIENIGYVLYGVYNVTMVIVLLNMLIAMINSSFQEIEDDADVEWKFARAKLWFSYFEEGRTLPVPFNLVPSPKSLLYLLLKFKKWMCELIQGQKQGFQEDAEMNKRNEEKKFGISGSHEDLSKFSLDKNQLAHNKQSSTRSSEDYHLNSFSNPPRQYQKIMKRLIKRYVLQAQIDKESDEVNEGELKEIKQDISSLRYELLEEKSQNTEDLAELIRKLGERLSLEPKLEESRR
TRPC6 inhibitor – mouse TRPC6 channel inhibition. AID 2553. Q61143. hit rate 1.1% among 310,000. HEK293-TRPC6, membrane potential dye, ACh-evoked depolarization; stronger effect = lower value. B-score at 10 µM;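 active means B-score under library mean minus 3 SD, initial fluorescence not abnormally high, positive integrated signal ratio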;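 further: B-score derived from integrated fluorescence ratio over the kinetic read; more negative B-score means stronger inhibition of depolarization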
TRPC4 act – TRPC4 (mouse) channel activation; Q9QUQ5; HEK293 TRPC4beta/mu-opioid, Fluo4 calcium fluorescence; stronger effect = higher value; B-score at 10 µM; hit rate 0.49% among 310,000; AID 2237;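 active means B-score above 5 SD of library B-scores, and initial fluorescence ratio not above library mean plus 5 SD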;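 further: positive B-score marks a calcium rise read as TRPC4 activation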
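Material: TRPC4beta and mu-opioid receptor HEK293 stable cells | Incubation: 45 min room-temperature Fluo4 loading, 110 s read | Detection: Kinetic Fluo4 calcium fluorescence | Measure: Integrated baseline-normalised fluorescence ratio, converted to per-well B score | Benchmarks: Low control buffer alone, high control maximal DAMGO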
TRPC4 potent – TRPC4 (mouse) allosteric potentiation; B-score at 10 µM; Q9QUQ5; HEK293 TRPC4beta/mu-opioid, DAMGO EC20, Fluo-4 Ca2+ flux; stronger effect = higher value; hit rate 0.42% among 310,000;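 active means B-score of calcium response area above 5 SD of library B-scores, with initial fluorescence ratio within 5 SD of library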
TRPC4 inh – inhibitors of mouse TRPC4 channel; HEK293 TRPC4beta/mu-opioid, DAMGO-evoked Fluo4 calcium flux; stronger effect = lower value; B-score at 10 µM; hit rate 0.39% among 300,000;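 active means B-score over 3 SD under the library average, no early fluorescence shift, positive overall ratio signal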
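Assay system – HEK293 line stably carrying TRPC4beta and mu-opioid receptor · Doses – single dose · Detection – Fluo4 calcium-dye fluorescence, kinetic read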
Hits are given with their value.

Results for Cc1ccc(Nc2cc(C)nc3ccc(C)cc23)cc1 ?
TRPC6 activator: inactive; TRPC6 inhibitor: inactive; TRPC4 act: inactive; TRPC4 potent: inactive; TRPC4 inh: -6

Results for CC(C)(C)c1ccc(OCC(=O)O/N=C(\N)c2ccncc2)cc1 ?
TRPC6 activator: inactive; TRPC6 inhibitor: inactive; TRPC4 act: inactive; TRPC4 potent: inactive; TRPC4 inh: inactive

What do the screens show for `CSc1ccccc1OCc1cc(C(=O)N2CCC(Oc3cccnc3)CC2)no1`?
TRPC6 activator: inactive; TRPC6 inhibitor: inactive; TRPC4 act: inactive; TRPC4 potent: inactive; TRPC4 inh: inactive

How did C#CCCOC(=O)N1C2=NC(C(=O)OC)=C(C(=O)OC)[C@@H]3N(C)c4ccccc4[C@]23C[C@H]1C(=O)OC do in these assays?
TRPC6 activator: inactive; TRPC6 inhibitor: inactive; TRPC4 act: inactive; TRPC4 potent: inactive; TRPC4 inh: inactive

Results for CC(C)Sc1nc(N)c2c3c(sc2n1)CN(C)CC3 ?
TRPC6 activator: inactive; TRPC6 inhibitor: inactive; TRPC4 act: inactive; TRPC4 potent: inactive; TRPC4 inh: inactive

Results for O=C(C[n+]1cc(-c2ccccc2)n2c1CCC2)N1c2ccccc2Sc2ccccc21 ?
TRPC6 activator: inactive; TRPC6 inhibitor: -5.46; TRPC4 act: inactive; TRPC4 potent: inactive; TRPC4 inh: inactive

Results for COCCn1c(=N)c(C(=O)NCCc2ccc(OC)cc2)cc2c(=O)n3cccc(C)c3nc21 ?
TRPC6 activator: inactive; TRPC6 inhibitor: inactive; TRPC4 act: inactive; TRPC4 potent: inactive; TRPC4 inh: inactive

What do the screens show for `Cc1cc(C)cc(NC(=O)c2nnn(Cc3cc(C)ccc3C)c2N)c1`?
TRPC6 activator: inactive; TRPC6 inhibitor: inactive; TRPC4 act: inactive; TRPC4 potent: 17; TRPC4 inh: inactive

Results for Cn1cc(Cl)c(C(=O)OCC(=O)Nc2ccc(S(N)(=O)=O)cc2)n1 ?
TRPC6 activator: inactive; TRPC6 inhibitor: inactive; TRPC4 act: inactive; TRPC4 potent: inactive; TRPC4 inh: inactive

Results for CN1CCN(C(=O)Nc2ccccc2)CC1 ?
TRPC6 activator: inactive; TRPC6 inhibitor: inactive; TRPC4 act: inactive; TRPC4 potent: inactive; TRPC4 inh: inactive

How did CCOC(=O)C1(CCOc2ccccc2)CCN(Cc2cnc(C)s2)CC1 do in these assays?
TRPC6 activator: inactive; TRPC6 inhibitor: inactive; TRPC4 act: 115; TRPC4 potent: inactive; TRPC4 inh: inactive

How did Clc1cc(Br)ccc1OCCCNCc1ccccc1 do in these assays?
TRPC6 activator: inactive; TRPC6 inhibitor: inactive; TRPC4 act: 75; TRPC4 potent: inactive; TRPC4 inh: inactive

How did O=C(c1ccccc1F)N1CCN(c2ccc([N+](=O)[O-])c3ncccc23)CC1 do in these assays?
TRPC6 activator: inactive; TRPC6 inhibitor: inactive; TRPC4 act: inactive; TRPC4 potent: inactive; TRPC4 inh: inactive

Results for COC(=O)c1ccc(N2CCOCC2)c(NC(=O)c2cccs2)c1 ?
TRPC6 activator: inactive; TRPC6 inhibitor: inactive; TRPC4 act: inactive; TRPC4 potent: inactive; TRPC4 inh: inactive

What do the screens show for `CN(C(=O)CSc1nc(-c2ccc(C(C)(C)C)cc2)c(C#N)c(=O)[nH]1)C1CCCCC1`?
TRPC6 activator: inactive; TRPC6 inhibitor: inactive; TRPC4 act: inactive; TRPC4 potent: inactive; TRPC4 inh: -6

How did O=[N+]([O-])c1ccc(-c2ccc(/C=N/n3cnnc3)o2)c(Br)c1 do in these assays?
TRPC6 activator: inactive; TRPC6 inhibitor: inactive; TRPC4 act: inactive; TRPC4 potent: inactive; TRPC4 inh: inactive

What do the screens show for `Cc1ccccc1CC1CCN(CCCNC(=O)Nc2ccccc2)CC1`?
TRPC6 activator: inactive; TRPC6 inhibitor: inactive; TRPC4 act: inactive; TRPC4 potent: inactive; TRPC4 inh: inactive

What do the screens show for `CC(C)Cc1cc(CN2CCCC(CO)(Cc3cccc(Cl)c3)C2)[nH]n1` (stereo unspecified)?
TRPC6 activator: inactive; TRPC6 inhibitor: inactive; TRPC4 act: inactive; TRPC4 potent: inactive; TRPC4 inh: -10

How did O=C(CCCN1C(=O)c2cccc3cccc(c23)C1=O)N1CCN(c2ccc(F)cc2)CC1 do in these assays?
TRPC6 activator: inactive; TRPC6 inhibitor: inactive; TRPC4 act: inactive; TRPC4 potent: inactive; TRPC4 inh: inactive

What do the screens show for `COc1ccccc1N1CCN(C(=O)c2sc3nc(C)nc(N4CCN(c5ccccn5)CC4)c3c2C)CC1`?
TRPC6 activator: inactive; TRPC6 inhibitor: inactive; TRPC4 act: inactive; TRPC4 potent: inactive; TRPC4 inh: -7

What do the screens show for `CSCC[C@H](NC(=O)N1CCn2c1nc1ccccc12)C(=O)NCc1ccc(C)cc1`?
TRPC6 activator: inactive; TRPC6 inhibitor: inactive; TRPC4 act: inactive; TRPC4 potent: 43; TRPC4 inh: inactive

Results for CCOC(=O)Nc1ccc2c(c1)N(C(=O)OC)c1ccccc1CC2 ?
TRPC6 activator: inactive; TRPC6 inhibitor: inactive; TRPC4 act: inactive; TRPC4 potent: inactive; TRPC4 inh: inactive

What do the screens show for `COc1ccccc1N(Cc1ccccc1)S(=O)(=O)c1cccc(C(=O)Nc2cccc(C)n2)c1`?
TRPC6 activator: inactive; TRPC6 inhibitor: inactive; TRPC4 act: inactive; TRPC4 potent: inactive; TRPC4 inh: inactive

What do the screens show for `O=C(NCCCNC(=O)c1c(Cl)cccc1Cl)c1c(Cl)cccc1Cl`?
TRPC6 activator: inactive; TRPC6 inhibitor: inactive; TRPC4 act: inactive; TRPC4 potent: inactive; TRPC4 inh: inactive

How did Cc1cc(C)c2c(=O)n(CC(=O)NCCCN3CCN(c4ccccc4F)CC3)sc2n1 do in these assays?
TRPC6 activator: inactive; TRPC6 inhibitor: inactive; TRPC4 act: inactive; TRPC4 potent: inactive; TRPC4 inh: -5

What do the screens show for `Cc1cccc(OCCCCCn2ccnc2)c1`?
TRPC6 activator: inactive; TRPC6 inhibitor: inactive; TRPC4 act: inactive; TRPC4 potent: 14; TRPC4 inh: inactive

How did c1ccc2cc(OCCCn3ccnc3)ccc2c1 do in these assays?
TRPC6 activator: inactive; TRPC6 inhibitor: inactive; TRPC4 act: 53; TRPC4 potent: 11; TRPC4 inh: inactive

Results for Cc1nnc2n(Cc3ccccc3)c(=O)c3c4c(sc3n12)COC(C(C)C)C4 (stereo unspecified) ?
TRPC6 activator: inactive; TRPC6 inhibitor: inactive; TRPC4 act: inactive; TRPC4 potent: 11; TRPC4 inh: inactive

How did C#CCCOC(=O)N1C2=NC(C(=O)OC)=C(C(=O)OC)[C@@H]3N(Cc4ccccc4)c4ccccc4[C@]23C[C@H]1C(=O)OC do in these assays?
TRPC6 activator: inactive; TRPC6 inhibitor: inactive; TRPC4 act: inactive; TRPC4 potent: 10; TRPC4 inh: inactive

How did CCOC(=O)C1(Cc2cccc(F)c2)CCN(Cc2cnn(CC)c2C)CC1 do in these assays?
TRPC6 activator: inactive; TRPC6 inhibitor: inactive; TRPC4 act: 143; TRPC4 potent: inactive; TRPC4 inh: inactive

What do the screens show for `CC1CCN(S(=O)(=O)c2cc3c4c(c2)C(C)C(=O)N4CCC3)CC1` (stereo unspecified)?
TRPC6 activator: inactive; TRPC6 inhibitor: inactive; TRPC4 act: inactive; TRPC4 potent: inactive; TRPC4 inh: inactive

Results for O=C(NCC(c1cccs1)N1CCOCC1)c1ccc(Cl)c([N+](=O)[O-])c1 (stereo unspecified) ?
TRPC6 activator: inactive; TRPC6 inhibitor: inactive; TRPC4 act: 90; TRPC4 potent: inactive; TRPC4 inh: inactive

What do the screens show for `CCOC(=O)C1(CCOc2ccccc2)CCN(Cc2ccc(OC)cc2)CC1`?
TRPC6 activator: inactive; TRPC6 inhibitor: inactive; TRPC4 act: 94; TRPC4 potent: inactive; TRPC4 inh: inactive

Results for Cc1cc(C)c(S(=O)(=O)NCc2nc3nc(C)cc(C)n3n2)c(C)c1 ?
TRPC6 activator: inactive; TRPC6 inhibitor: inactive; TRPC4 act: inactive; TRPC4 potent: inactive; TRPC4 inh: inactive

How did CCN(CCCNC(=O)CCCOc1cc(=O)n(C)c2ccccc12)Cc1ccccc1 do in these assays?
TRPC6 activator: inactive; TRPC6 inhibitor: inactive; TRPC4 act: inactive; TRPC4 potent: 21; TRPC4 inh: inactive

Results for CCCCN(CC)CCCNC(=O)c1ccc(CS(=O)(=O)c2c(Cl)cccc2Cl)o1 ?
TRPC6 activator: inactive; TRPC6 inhibitor: inactive; TRPC4 act: 62; TRPC4 potent: inactive; TRPC4 inh: inactive
